In ChEMBL document CHEMBL5653631, “A Potent and Selective ULK1 Inhibitor Suppresses Autophagy and Sensitizes Cancer Cells to Nutrient Stress” (iScience, 2018):

How the values were obtained:
[1] = molecular target: Serine/threonine-protein kinase/endoribonuclease IRE1 (Homo sapiens) (UniProt O75460); experiment: Inhibition of human recombinant IRE1 at 15 nM in presence of ATP by radiometric assay relative to control
[2] = molecular target: Myosin light chain kinase 2, skeletal/cardiac muscle (Homo sapiens) (UniProt Q9H1R3); experiment: Inhibition of human recombinant skMLCK at 15 nM in presence of ATP by radiometric assay relative to control
[3] = molecular target: T1, Tyrosine-protein kinase ZAP-70 (Homo sapiens) (UniProt P43403); experiment: Inhibition of human recombinant ZAP70 at 15 nM in presence of ATP by radiometric assay relative to control
T1 sequence (whole entry): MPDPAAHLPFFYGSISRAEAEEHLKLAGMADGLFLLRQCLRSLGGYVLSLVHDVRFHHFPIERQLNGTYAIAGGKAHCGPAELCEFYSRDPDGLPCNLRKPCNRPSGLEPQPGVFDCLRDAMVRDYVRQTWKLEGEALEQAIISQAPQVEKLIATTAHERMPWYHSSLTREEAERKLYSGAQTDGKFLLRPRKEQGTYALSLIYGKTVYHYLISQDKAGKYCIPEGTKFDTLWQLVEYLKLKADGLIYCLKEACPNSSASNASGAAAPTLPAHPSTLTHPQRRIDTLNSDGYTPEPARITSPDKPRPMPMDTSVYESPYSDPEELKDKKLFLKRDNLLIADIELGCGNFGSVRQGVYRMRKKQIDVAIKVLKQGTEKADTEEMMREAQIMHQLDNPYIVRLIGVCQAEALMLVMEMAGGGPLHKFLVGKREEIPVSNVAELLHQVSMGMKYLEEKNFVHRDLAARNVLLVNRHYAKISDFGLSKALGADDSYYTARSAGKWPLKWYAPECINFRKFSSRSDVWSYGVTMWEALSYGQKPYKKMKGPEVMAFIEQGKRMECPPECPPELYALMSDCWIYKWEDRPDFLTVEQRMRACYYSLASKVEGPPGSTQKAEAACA

[4] = molecular target: 5'-AMP-activated protein kinase catalytic subunit alpha-2 (Homo sapiens) (UniProt P54646); experiment: Inhibition of human recombinant AMPKa2 at 15 nM related to control ULK1
How it was run: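 Panel of 327 recombinant human kinases, each assayed in vitro by radiometric activity assay in duplicate at a single inhibitor concentration per compound, chosen with reference to its ULK1 inhibition. Activity remaining was expressed as percent of vehicle control, and percent inhibition was calculated as 100 minus percent activity remaining.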

[5] = molecular target: Casein kinase II subunit alpha (Homo sapiens) (UniProt P68400); experiment: Inhibition of human recombinant CK2a1 at 15 nM related to control ULK1
[6] = molecular target: T2, Serine/threonine-protein kinase Nek1 (Homo sapiens) (UniProt Q96PY6); experiment: Inhibition of human recombinant NEK1 at 15 nM related to control ULK1
T2 sequence (whole entry): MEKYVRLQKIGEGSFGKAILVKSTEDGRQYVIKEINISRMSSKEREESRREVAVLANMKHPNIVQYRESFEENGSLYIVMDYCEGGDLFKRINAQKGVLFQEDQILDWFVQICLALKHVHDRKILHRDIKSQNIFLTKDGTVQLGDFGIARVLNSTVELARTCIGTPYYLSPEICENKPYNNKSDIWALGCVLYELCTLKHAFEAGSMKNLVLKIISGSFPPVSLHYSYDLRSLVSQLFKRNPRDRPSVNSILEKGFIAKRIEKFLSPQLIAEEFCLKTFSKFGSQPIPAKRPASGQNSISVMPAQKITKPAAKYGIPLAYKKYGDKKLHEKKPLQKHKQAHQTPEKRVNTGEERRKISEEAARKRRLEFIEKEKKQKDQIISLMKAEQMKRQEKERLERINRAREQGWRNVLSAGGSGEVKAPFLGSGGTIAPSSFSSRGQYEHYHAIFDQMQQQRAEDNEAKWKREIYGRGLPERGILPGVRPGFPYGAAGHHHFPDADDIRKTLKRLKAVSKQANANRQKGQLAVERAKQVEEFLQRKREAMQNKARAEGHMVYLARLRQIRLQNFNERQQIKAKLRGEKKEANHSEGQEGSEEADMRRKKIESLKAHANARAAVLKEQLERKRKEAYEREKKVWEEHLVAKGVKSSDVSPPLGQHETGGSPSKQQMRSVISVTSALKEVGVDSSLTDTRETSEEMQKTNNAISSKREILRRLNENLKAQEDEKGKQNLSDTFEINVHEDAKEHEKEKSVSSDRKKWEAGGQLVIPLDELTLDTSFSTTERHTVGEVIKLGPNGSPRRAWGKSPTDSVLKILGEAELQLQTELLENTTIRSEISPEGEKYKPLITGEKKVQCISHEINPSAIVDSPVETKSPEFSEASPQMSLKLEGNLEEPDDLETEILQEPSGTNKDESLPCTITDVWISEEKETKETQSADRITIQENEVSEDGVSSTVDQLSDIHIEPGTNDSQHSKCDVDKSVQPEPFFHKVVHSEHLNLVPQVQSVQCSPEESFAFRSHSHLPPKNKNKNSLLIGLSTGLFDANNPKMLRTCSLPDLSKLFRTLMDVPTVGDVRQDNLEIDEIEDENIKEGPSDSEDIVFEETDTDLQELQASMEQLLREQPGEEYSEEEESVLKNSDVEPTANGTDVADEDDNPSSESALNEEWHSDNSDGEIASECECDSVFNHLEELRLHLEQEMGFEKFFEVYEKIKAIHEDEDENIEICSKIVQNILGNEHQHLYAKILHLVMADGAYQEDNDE

[7] = molecular target: Proto-oncogene tyrosine-protein kinase receptor Ret (Homo sapiens) (UniProt P07949); experiment: Inhibition of human recombinant RET at 40 nM in presence of ATP by radiometric assay relative to control
Sequence of Proto-oncogene tyrosine-protein kinase receptor Ret (Homo sapiens) (P07949 whole entry): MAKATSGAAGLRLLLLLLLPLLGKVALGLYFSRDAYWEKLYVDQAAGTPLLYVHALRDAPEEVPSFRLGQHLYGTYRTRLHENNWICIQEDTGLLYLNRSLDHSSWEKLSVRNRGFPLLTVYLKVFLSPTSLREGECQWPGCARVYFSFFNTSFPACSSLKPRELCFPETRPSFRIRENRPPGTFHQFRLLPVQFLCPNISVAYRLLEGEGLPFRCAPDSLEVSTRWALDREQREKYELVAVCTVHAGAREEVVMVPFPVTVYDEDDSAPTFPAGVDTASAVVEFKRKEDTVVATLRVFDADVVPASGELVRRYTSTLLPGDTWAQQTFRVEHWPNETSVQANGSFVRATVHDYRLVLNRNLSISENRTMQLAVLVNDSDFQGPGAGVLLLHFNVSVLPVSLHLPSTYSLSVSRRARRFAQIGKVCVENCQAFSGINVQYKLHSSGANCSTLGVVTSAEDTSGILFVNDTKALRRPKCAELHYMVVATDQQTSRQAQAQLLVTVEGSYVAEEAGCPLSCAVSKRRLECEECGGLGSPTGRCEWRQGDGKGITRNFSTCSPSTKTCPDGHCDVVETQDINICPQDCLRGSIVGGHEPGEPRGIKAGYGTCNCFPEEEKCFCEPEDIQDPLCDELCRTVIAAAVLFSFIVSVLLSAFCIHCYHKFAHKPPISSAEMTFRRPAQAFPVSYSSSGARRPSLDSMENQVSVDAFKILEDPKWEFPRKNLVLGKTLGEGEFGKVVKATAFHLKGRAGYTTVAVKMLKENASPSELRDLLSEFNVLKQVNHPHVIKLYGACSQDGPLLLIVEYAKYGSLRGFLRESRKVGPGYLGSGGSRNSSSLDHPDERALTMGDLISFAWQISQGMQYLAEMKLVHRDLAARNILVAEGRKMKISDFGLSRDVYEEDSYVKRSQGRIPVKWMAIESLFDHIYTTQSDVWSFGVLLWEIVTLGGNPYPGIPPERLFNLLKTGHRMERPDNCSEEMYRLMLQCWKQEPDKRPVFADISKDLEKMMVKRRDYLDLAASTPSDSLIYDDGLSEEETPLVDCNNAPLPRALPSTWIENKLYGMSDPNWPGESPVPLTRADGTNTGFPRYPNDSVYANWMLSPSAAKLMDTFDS

Sequence of Casein kinase II subunit alpha (Homo sapiens) (P68400 whole entry, looked up): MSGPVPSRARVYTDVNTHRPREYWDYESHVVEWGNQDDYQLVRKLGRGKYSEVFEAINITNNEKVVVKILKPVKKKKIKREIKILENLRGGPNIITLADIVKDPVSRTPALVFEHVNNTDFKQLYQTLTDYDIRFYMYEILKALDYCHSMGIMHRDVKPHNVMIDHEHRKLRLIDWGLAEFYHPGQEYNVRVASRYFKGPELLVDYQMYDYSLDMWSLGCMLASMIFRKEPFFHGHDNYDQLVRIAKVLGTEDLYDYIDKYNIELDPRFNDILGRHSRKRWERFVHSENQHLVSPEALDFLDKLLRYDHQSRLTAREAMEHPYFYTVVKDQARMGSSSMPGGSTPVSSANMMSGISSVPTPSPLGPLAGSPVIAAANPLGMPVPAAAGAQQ
Sequence of Myosin light chain kinase 2, skeletal/cardiac muscle (Homo sapiens) (Q9H1R3 whole entry): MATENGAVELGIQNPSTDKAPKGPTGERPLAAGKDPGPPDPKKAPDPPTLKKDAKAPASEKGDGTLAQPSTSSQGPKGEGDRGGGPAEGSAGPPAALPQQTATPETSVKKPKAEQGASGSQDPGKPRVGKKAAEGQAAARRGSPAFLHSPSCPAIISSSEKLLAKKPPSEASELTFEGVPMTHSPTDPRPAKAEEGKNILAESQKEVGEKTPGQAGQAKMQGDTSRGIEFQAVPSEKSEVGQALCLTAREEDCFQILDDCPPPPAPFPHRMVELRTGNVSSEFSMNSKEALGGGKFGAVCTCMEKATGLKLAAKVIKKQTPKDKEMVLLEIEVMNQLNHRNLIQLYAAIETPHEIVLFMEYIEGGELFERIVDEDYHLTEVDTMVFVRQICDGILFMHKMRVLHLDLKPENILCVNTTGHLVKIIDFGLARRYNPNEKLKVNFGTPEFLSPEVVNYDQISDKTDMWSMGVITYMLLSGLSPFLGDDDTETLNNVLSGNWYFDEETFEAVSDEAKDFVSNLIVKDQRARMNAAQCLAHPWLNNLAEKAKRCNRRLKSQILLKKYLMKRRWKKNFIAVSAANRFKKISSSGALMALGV
Sequence of 5'-AMP-activated protein kinase catalytic subunit alpha-2 (Homo sapiens) (P54646 whole entry, looked up): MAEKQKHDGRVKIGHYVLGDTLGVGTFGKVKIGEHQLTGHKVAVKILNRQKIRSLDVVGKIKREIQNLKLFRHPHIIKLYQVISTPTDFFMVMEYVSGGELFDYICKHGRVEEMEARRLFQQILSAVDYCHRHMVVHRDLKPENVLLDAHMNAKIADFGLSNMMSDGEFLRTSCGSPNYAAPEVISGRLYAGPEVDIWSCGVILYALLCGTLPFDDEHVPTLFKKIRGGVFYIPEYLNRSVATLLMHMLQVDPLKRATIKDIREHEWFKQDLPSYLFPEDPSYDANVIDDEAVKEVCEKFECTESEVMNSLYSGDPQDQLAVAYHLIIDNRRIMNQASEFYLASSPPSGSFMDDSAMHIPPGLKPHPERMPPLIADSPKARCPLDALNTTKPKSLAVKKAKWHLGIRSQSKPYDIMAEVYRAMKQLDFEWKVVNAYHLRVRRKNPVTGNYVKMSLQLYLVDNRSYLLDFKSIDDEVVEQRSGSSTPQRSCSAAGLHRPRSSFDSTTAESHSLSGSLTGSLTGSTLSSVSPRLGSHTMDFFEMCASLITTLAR
Sequence of Serine/threonine-protein kinase/endoribonuclease IRE1 (Homo sapiens) (O75460 19-977 limits assumed): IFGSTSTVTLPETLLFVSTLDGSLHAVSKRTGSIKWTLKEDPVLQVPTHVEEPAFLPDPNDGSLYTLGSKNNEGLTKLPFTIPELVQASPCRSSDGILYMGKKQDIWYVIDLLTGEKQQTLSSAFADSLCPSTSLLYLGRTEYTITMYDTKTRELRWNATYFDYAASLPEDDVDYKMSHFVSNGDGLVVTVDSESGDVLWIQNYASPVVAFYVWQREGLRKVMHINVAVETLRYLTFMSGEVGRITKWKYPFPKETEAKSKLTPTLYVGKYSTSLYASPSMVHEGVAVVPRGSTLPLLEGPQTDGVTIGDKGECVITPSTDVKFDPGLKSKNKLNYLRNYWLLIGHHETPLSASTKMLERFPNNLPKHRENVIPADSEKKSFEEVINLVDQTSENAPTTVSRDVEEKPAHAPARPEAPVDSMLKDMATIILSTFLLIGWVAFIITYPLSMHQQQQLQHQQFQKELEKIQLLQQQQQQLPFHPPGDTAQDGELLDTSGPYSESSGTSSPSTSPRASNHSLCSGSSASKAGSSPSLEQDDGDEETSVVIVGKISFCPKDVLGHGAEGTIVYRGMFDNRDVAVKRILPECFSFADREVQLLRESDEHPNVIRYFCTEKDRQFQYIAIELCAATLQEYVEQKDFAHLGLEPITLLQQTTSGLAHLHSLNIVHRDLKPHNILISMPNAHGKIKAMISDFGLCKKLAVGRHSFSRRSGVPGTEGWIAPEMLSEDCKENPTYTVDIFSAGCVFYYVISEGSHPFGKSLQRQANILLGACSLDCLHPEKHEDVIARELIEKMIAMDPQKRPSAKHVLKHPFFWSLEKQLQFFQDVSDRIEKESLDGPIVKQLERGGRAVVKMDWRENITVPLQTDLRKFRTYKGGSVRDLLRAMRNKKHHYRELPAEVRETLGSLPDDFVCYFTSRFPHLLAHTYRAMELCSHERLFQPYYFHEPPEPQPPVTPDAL

inhibition [1] [%] | inhibition [2] [%] | inhibition [3] [%] | fold change (FC) [4] | fold change (FC) [5] | fold change (FC) [6] | inhibition [7] [%] | SMILES
0 | 11 | 0 | 0.94 | 0 | 0.03 |  | CC(C)[C@H](NC(=O)c1cc(-c2cnn3cc(-c4ccc(OCCN5CCCCC5)cc4)cnc23)cs1)C(F)(F)F
 |  |  |  |  |  | 0 | O=C(N[C@@H](C1CC1)C(F)(F)F)c1cc(-c2cnn3cc(-c4ccc(F)cc4)cnc23)cs1
